Experimental data published in ChEMBL document CHEMBL1136814, “Design of a new peptidomimetic agonist for the melanocortin receptors based on the solution structure of the peptide ligand, Ac-Nle-cyclo[Asp-Pro-DPhe-Arg-Trp-Lys]-NH(2)” (Bioorg Med Chem Lett, 2003).

What was measured:
Melanocortin receptor 4 [1] = molecular target: T1, Melanocortin receptor 4 (Homo sapiens, UniProt P32245); test: Binding affinity towards human melanocortin 4 receptor (hMC4R) using [125I]NDP-alpha-MSH as radioligand
T1 sequence (P32245 whole entry): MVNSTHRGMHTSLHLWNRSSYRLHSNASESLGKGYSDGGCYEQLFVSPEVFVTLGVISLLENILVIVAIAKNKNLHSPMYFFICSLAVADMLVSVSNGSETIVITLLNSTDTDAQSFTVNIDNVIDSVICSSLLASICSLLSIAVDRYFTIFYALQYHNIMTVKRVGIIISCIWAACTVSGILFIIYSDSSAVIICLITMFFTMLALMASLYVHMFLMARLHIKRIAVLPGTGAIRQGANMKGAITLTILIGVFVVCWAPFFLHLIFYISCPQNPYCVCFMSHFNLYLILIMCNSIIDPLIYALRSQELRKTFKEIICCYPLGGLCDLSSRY
In short: (§1)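 Nonspecific binding taken with excess unlabeled NDP-MSH. Stopped by rapid filtration through GF/C glass-fibre filters, three ice-cold water washes, bound radioactivity by scintillation counting. IC50 from nonlinear regression of concentration curves.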

Melanocortin receptor 3 = Melanocortin receptor 3 (Homo sapiens, UniProt P41968); test: Binding affinity towards human melanocortin 3 receptor (hMC3R) using [125I]NDP-alpha-MSH as radioligand; in short: as §1
Chain of Melanocortin receptor 3 (P41968 whole entry): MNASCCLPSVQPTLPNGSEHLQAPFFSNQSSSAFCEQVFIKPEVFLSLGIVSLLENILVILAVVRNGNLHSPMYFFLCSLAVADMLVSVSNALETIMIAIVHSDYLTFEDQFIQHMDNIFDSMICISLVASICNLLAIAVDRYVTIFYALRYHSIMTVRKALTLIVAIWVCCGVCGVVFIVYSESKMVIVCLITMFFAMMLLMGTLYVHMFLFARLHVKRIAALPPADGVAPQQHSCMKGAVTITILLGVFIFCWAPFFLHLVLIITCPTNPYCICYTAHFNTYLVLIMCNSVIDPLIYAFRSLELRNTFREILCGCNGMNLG

[2] = molecular target: Melanocyte-stimulating hormone receptor (Mus musculus, UniProt Q01727); test: Binding affinity towards mouse Melanocortin 1 receptor (mMC1R) using [125I]NDP-alpha-MSH as radioligand
Chain of Melanocyte-stimulating hormone receptor (Q01727 whole entry): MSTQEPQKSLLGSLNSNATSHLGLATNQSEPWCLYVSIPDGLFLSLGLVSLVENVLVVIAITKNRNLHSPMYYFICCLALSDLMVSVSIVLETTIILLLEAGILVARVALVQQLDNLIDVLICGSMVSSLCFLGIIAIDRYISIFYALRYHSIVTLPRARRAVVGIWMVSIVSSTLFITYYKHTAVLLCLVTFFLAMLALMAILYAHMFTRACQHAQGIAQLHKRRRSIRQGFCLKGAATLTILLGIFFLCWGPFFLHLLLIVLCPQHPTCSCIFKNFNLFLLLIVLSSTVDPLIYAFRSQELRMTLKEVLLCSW
In short: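 Receptor membranes ([…]) incubated 2 h at 30 °C in assay buffer with test compound at various concentrations plus 0.2 nM 125I-NDP-α-MSH. Nonspecific binding taken with excess unlabeled NDP-MSH. Stopped by rapid filtration through GF/C glass-fibre filters, three ice-cold water washes, bound radioactivity by scintillation counting. IC50 from nonlinear regression of concentration curves.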

Melanocortin receptor 4 [3] = molecular target: T1, Melanocortin receptor 4; test: Intracellular levels of cAMP in HEK 293 cells expressing human melanocortin 4 receptor (hMC4R); format: cell-based, HEK293
In short: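 Cells seeded at 75,000/well on fibronectin and assayed about 48 h later. Medium replaced with DMEM containing IBMX, peptide added across a six-point dilution range starting at 0.1 nM, 30 min at 37 °C. Lysis stopped the reaction; cAMP quantified by chemiluminescent ELISA. EC50 reported as mean ± SEM of two determinations.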

SMILES | IC50 (Melanocortin receptor 4 [1]) | IC50 (Melanocortin receptor 3) | IC50 [2] | EC50 (Melanocortin receptor 4 [3])
CC(=O)N[C@@H](Cc1ccccc1)C(=O)N(CCCCN)C1CCC(N(CCc2c[nH]c3ccccc23)C(C)=O)CC1 (stereo partly drawn) | 9.25 µM | > 10 µM | 10 µM | 
CC(=O)N(CCCCN=C(N)N)C1CCC(N(CCc2c[nH]c3ccccc23)C(C)=O)CC1 (stereo not drawn) | > 10 µM | > 10 µM | > 10 µM | 
CC(=O)N[C@@H](Cc1ccccc1)C(=O)N(CCCCN=C(N)N)C1CCC(N(C)C(C)=O)CC1 (stereo partly drawn) | > 10 µM | > 10 µM | 9 µM | 
CC(=O)N[C@H](Cc1ccccc1)C(=O)N(CCCCNC(=N)N)C1CCC(N(CCc2c[nH]c3ccccc23)C(C)=O)CC1 (stereo in doubt; 11) | 0.5 µM |  |  | 
CC(=O)N[C@H](Cc1ccccc1)C(=O)N(CCCCNC(=N)N)C1CCC(N(CCc2c[nH]c3ccccc23)C(C)=O)CC1 (stereo in doubt; cis) | 0.0077 µM | 0.28 µM | 0.051 µM | 0.004 µM
CC(=O)N[C@H](Cc1ccccc1)C(=O)N(CCCCNC(=N)N)C1CCC(N(CCc2c[nH]c3ccccc23)C(C)=O)CC1 (stereo in doubt; trans) | 3.5 µM | > 10 µM | > 10 µM | 0.68 µM
